Test results: ChEMBL document CHEMBL4308915, “Synthesis of novel pyrazoline derivatives and the evaluation of death mechanisms involved in their antileukemic activity” (Bioorg Med Chem, 2019)
Calls of active or inactive are those of the source. No cut-off for these calls is given here.

Assays:
[1] = Hemolytic activity in human RBC at 9 times IC50 relative to control; type: ADME, cell-based, Erythrocyte; conditions: red blood cells (erythrocytes), read-out: Activity
In short: (§1)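 RBC from healthy non-smoking volunteers incubated with increasing concentrations of the selected pyrazolines. Saline served as the 0% lysis control and distilled water as the 100% lysis control. Percent hemolysis calculated relative to these controls.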

Jurkat [2] = assay: Induction of apoptosis in human Jurkat cells assessed as increase in membrane blebbing at 33.7 uM by acridine orange/ethidium bromide staining-based fluorescence microscopic analysis; type: functional, cell-based
B16-F10 [3] = assay: Cytotoxicity against mouse B16F10 cells assessed as reduction in cell viability after 24 hrs by MTT assay; type: functional, cell-based; conditions: B16-F10, 24 h
In short: (§2)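 MTT viability after 24 h exposure. Cells seeded at 5x10^4 per well and tested at 1-100 µM. Optical density of untreated cells set as 100% viable. IC50 derived by curve fitting. PBMC from healthy non-smoking volunteers, isolated by Ficoll-Hypaque.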

Jurkat [4] = assay: Induction of DNA fragmentation in human Jurkat cells assessed as increase in ladder formation at 33.7 uM after 12 hrs by ethidium bromide staining based agarose gel electrophoresis method; type: functional, cell-based
Jurkat [5] = assay: Induction of apoptosis in human Jurkat cells assessed as reduction in cells with intact mitochondrial membrane potential at 33.7 uM after 12 hrs by flow cytometric analysis relative to control; type: functional; set-up: scale not given: the % may be the effect or the level left
Jurkat [6] = assay: Induction of apoptosis in human Jurkat cells assessed as increase in AIF release at 33.7 uM after 12 hrs by flow cytometric analysis relative to control; type: functional
PBMC [7] = assay: Cytotoxicity against human PBMC assessed as reduction in cell viability after 24 hrs by MTT assay; type: cell-based
PBMC [8] = assay: Cytotoxicity against human PBMC assessed as reduction in cell viability after 72 hrs by MTT assay; type: cell-based
K562 [9] = assay: Cytotoxicity against human K562 cells assessed as reduction in cell viability after 48 hrs by MTT assay; type: functional, cell-based; conditions: K562, 48 h
K562 [10] = assay: Cell cycle arrest in human K562 cells assessed as increase in accumulation at G0/G1 phase at 55.7 uM after 12 hrs by propidium iodide/RNAse staining based flow cytometric analysis relative to control; type: functional
K562 [11] = assay: Induction of apoptosis in human K562 cells assessed as increase in caspase-3 expression at 55.7 uM after 12 hrs by flow cytometric analysis; type: functional, cell-based
Daudi [12] = assay: Cytotoxicity against human Daudi cells assessed as reduction in cell viability after 24 hrs by MTT assay; type: functional, cell-based; in short: as §2
Jurkat [13] = assay: Cytotoxicity against human Jurkat cells assessed as reduction in cell viability after 72 hrs by MTT assay; type: functional, cell-based
K562 [14] = assay: Induction of apoptosis in human K562 cells assessed as increase in membrane blebbing at 55.7 uM by acridine orange/ethidium bromide staining-based fluorescence microscopic analysis; type: functional, cell-based
Jurkat [15] = assay: Cytotoxicity against human Jurkat cells assessed as reduction in cell viability after 24 hrs by MTT assay; type: functional, cell-based; in short: as §2
[16] = Hemolytic activity in human RBC at 1 time IC50 relative to control; type: ADME, cell-based, Erythrocyte; conditions: red blood cells (erythrocytes), read-out: Activity; in short: as §1
K562 [17] = assay: Cytotoxicity against human K562 cells assessed as reduction in cell viability after 24 hrs by MTT assay; type: functional, cell-based; conditions: K562, 24 h; in short: as §2
Jurkat [18] = assay: Induction of apoptosis in human Jurkat cells assessed as decrease in survivin level at 33.7 uM after 12 hrs by flow cytometric analysis relative to control; type: functional
Jurkat [19] = assay: Induction of apoptosis in human Jurkat cells assessed as increase in Bax expression at 33.7 uM after 12 hrs by flow cytometric analysis relative to control; type: functional
Homo sapiens = species: Homo sapiens; assay: (§3) Cytotoxicity against acute leukemia patient-derived bone marrow cells assessed as reduction in cell viability after 24 hrs; type: functional, cell-based
In short: (§4)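 Mononuclear cells from acute leukemia patient samples (peripheral blood or bone marrow, taken before first treatment at diagnosis or relapse) isolated by Ficoll-Hypaque.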

[20] = as §3; type: functional, cell-based; conditions: Homo sapiens; in short: as §4
K562 [21] = assay: Induction of apoptosis in human K562 cells assessed as reduction in cells with intact mitochondrial membrane potential at 55.7 uM after 12 hrs by flow cytometric analysis relative to control; type: functional; set-up: scale not given: the % may be the effect or the level left
[22] = Hemolytic activity in human RBC at 15 times IC50 relative to control; type: ADME, cell-based, Erythrocyte; conditions: red blood cells (erythrocytes), read-out: Activity; in short: as §1
[23] = Selectivity index, ratio of IC50 for human PBMC to IC50 for mouse B16F10 cells after 24 hrs; type: toxicity; conditions: PBMC versus B16F10 cells, read-out: Ratio IC50
In short: (§5)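 MTT viability after 24 h exposure to 1-100µM; untreated control OD taken as 100%. IC50 by curve fitting in each line and in PBMC from six healthy donors (Ficoll-Hypaque). SI = IC50 PBMC / IC50 tumor line; SI ≥5 high, 2–5 moderate, <2 low.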

B16-F10 [24] = assay: Cytotoxicity against mouse B16F10 cells assessed as reduction in cell viability after 72 hrs by MTT assay; type: functional, cell-based; conditions: B16-F10, 72 h
K562 [25] = assay: Antiproliferative activity against human K562 cells assessed as reduction in KI-67 expression at 55.7 uM after 12 hrs by flow cytometric analysis; type: functional, cell-based
[26] = Hemolytic activity in human RBC at 3 times IC50 relative to control; type: ADME, cell-based, Erythrocyte; conditions: red blood cells (erythrocytes), read-out: Activity; in short: as §1
PBMC [27] = assay: Cytotoxicity against human PBMC assessed as reduction in cell viability after 48 hrs by MTT assay; type: cell-based
K562 [28] = assay: Induction of apoptosis in human K562 cells assessed as increase in loss of membrane integrity at 55.7 uM by acridine orange/ethidium bromide staining-based fluorescence microscopic analysis; type: functional, cell-based
K562 [29] = assay: Induction of apoptosis in human K562 cells at 55.7 uM after 12 hrs by Annexin-V FITC staining-based flow cytometry relative to control; type: functional
[30] = Hemolytic activity in human RBC at 12 times IC50 relative to control; type: ADME, cell-based, Erythrocyte; conditions: red blood cells (erythrocytes), read-out: Activity; in short: as §1
[31] = Selectivity index, ratio of IC50 for human PBMC to IC50 for human Jurkat cells after 24 hrs; type: toxicity; conditions: PBMC versus Jurkat cells, read-out: Ratio IC50; in short: as §5
Jurkat [32] = assay: Cytotoxicity against human Jurkat cells assessed as reduction in cell viability after 48 hrs by MTT assay; type: functional, cell-based
B16-F10 [33] = assay: Cytotoxicity against mouse B16F10 cells assessed as reduction in cell viability after 48 hrs by MTT assay; type: functional, cell-based; conditions: B16-F10, 48 h
[34] = Selectivity index, ratio of IC50 for human PBMC to IC50 for human Daudi cells after 24 hrs; in short: as §5
Jurkat [35] = assay: Cell cycle arrest in human Jurkat cells assessed as increase in accumulation at S phase at 33.7 uM after 12 hrs by propidium iodide/RNAse staining based flow cytometric analysis; type: functional
K562 [36] = assay: Cytotoxicity against human K562 cells assessed as reduction in cell viability after 72 hrs by MTT assay; type: functional, cell-based; conditions: K562, 72 h
K562 [37] = assay: Induction of apoptosis in human K562 cells assessed as decrease in survivin level at 55.7 uM after 12 hrs by flow cytometric analysis relative to control; type: functional
K562 [38] = assay: Induction of apoptosis in human K562 cells assessed as increase in chromatin condensation at 55.7 uM by acridine orange/ethidium bromide staining-based fluorescence microscopic analysis; type: functional, cell-based
Jurkat [39] = assay: Antiproliferative activity against human Jurkat cells assessed as reduction in KI-67 expression at 33.7 uM after 12 hrs by flow cytometric analysis; type: functional, cell-based
Jurkat [40] = assay: Induction of apoptosis in human Jurkat cells assessed as increase in loss of membrane integrity at 33.7 uM by acridine orange/ethidium bromide staining-based fluorescence microscopic analysis; type: functional, cell-based
[41] = Hemolytic activity in human RBC at 2 times IC50 relative to control; type: ADME, cell-based, Erythrocyte; conditions: red blood cells (erythrocytes), read-out: Activity; in short: as §1
Jurkat [42] = assay: Induction of apoptosis in human Jurkat cells assessed as increase in chromatin condensation at 33.7 uM by acridine orange/ethidium bromide staining-based fluorescence microscopic analysis; type: functional, cell-based
Daudi [43] = assay: Cytotoxicity against human Daudi cells assessed as reduction in cell viability after 48 hrs by MTT assay; type: functional, cell-based
[44] = Selectivity index, ratio of IC50 for human PBMC to IC50 for human K562 cells after 24 hrs; type: toxicity; conditions: PBMC versus K562 cells, read-out: Ratio IC50; in short: as §5
K562 [45] = assay: Induction of apoptosis in human K562 cells assessed as increase in Bax expression at 55.7 uM after 12 hrs by flow cytometric analysis relative to control; type: functional
Jurkat [46] = assay: Induction of apoptosis in human Jurkat cells at 33.7 uM after 12 hrs by Annexin-V FITC staining-based flow cytometry relative to control; type: functional
K562 [47] = assay: Induction of apoptosis in human K562 cells assessed as increase in FasR expression at 55.7 uM after 12 hrs by flow cytometric analysis relative to control; type: functional
Jurkat [48] = assay: Induction of apoptosis in human Jurkat cells assessed as increase in FasR expression at 33.7 uM after 12 hrs by flow cytometric analysis relative to control; type: functional
PBL = assay: Cytotoxicity against acute leukemia patient-derived PBL cells assessed as reduction in cell viability after 24 hrs; type: functional, cell-based; conditions: Homo sapiens; in short: as §4
Daudi [49] = assay: Cytotoxicity against human Daudi cells assessed as reduction in cell viability after 72 hrs by MTT assay; type: functional, cell-based
Jurkat [50] = assay: Induction of apoptosis in human Jurkat cells assessed as increase in caspase-3 expression at 33.7 uM after 12 hrs by flow cytometric analysis relative to control; type: functional

COc1cc(C2=NN(C(C)=O)C(c3ccc4ccccc4c3)C2)cc(OC)c1OC (stereo not drawn)
hemolysis at 9 times IC50 [1]: 2.4%
Activity (Jurkat [2]): Active
IC50 (B16-F10 [3]): 72.3 µM
Activity (Jurkat [4]): Active
Activity (Jurkat [5]): 41%
Activity (Jurkat [6]): 6%
IC50 (PBMC [7]): 497 µM
IC50 (PBMC [8]): 55.3 µM
IC50 (K562 [9]): 21.9 µM
Activity (K562 [10]): 7.4%
Activity (K562 [11]): inactive
IC50 (Daudi [12]): 46.2 µM
IC50 (Jurkat [13]): 25.3 µM
Activity (K562 [14]): Active
IC50 (Jurkat [15]): 33.7 µM
hemolysis at 1 times IC50 [16]: 1.9%
IC50 (K562 [17]): 55.7 µM
Activity (Jurkat [18]): 21.4%
Activity (Jurkat [19]): 20.5%
Activity (Homo sapiens): Dose-dependent effect
IC50 [20]: 16.2 to 44.6 µM
Activity (K562 [21]): 26%
hemolysis at 15 times IC50 [22]: 6.4%
selectivity ratio at 24 h [23]: 6.9
IC50 (B16-F10 [24]): 23.3 µM
Activity (K562 [25]): Active
hemolysis at 3 times IC50 [26]: 1.6%
IC50 (PBMC [27]): 105 µM
Activity (K562 [28]): Active
Activity (K562 [29]): 18.8%
hemolysis at 12 times IC50 [30]: 3.2%
selectivity ratio at 24 h [31]: 14.7
IC50 (Jurkat [32]): 27.7 µM
IC50 (B16-F10 [33]): 56.6 µM
Ratio IC50 [34]: 10.7
Activity (Jurkat [35]): inactive
IC50 (K562 [36]): 15.5 µM
Activity (K562 [37]): 22.2%
Activity (K562 [38]): Active
Activity (Jurkat [39]): Active
Activity (Jurkat [40]): Active
hemolysis at 2 times IC50 [41]: 1.5%
Activity (Jurkat [42]): Active
IC50 (Daudi [43]): 20.2 µM
selectivity ratio at 24 h [44]: 8.9
Activity (K562 [45]): 16.8%
Activity (Jurkat [46]): 29.2%
Activity (K562 [47]): 34.3%
Activity (Jurkat [48]): 30.3%
Activity (PBL): Dose-dependent effect
IC50 (PBL): 27.7 to 139 µM
IC50 (Daudi [49]): 5.1 µM
Activity (Jurkat [50]): 6.6%
